One may read the Ki as the equilibrium dissociation constant of an inhibitor or competing ligand from its target. Low values mean higher affinity, high ones lower affinity. What is called EC50 is the midpoint of the concentration-response curve.

The target of one data set is hH1R (Homo sapiens, UniProt P35367). Briefly: biochemical. The data set is classed as binding. To be noted: hH1R pKi.
The target in data set [1] is T1, hH2R (Homo sapiens, UniProt P25021). The format is binding. To be noted: hH2R pKi, [3H]tiotidine (Kd […], c = 10 nM); mean ± SEM.
The target in data set [2] is T2, hH3R (Homo sapiens, UniProt Q9Y5N1). Briefly: Radioligand competition binding with [3H]Nα-methylhistamine, Sf9 cell membranes. To be noted: hH3R pKi, [3H]Nα-methylhistamine (Kd 8.6 nM, c = 3 nM); mean ± SEM. (In a radioligand displacement assay an active substance lowers the binding of a labelled ligand.)
The target in data set [3] is T3, hH4R (Homo sapiens, UniProt Q9H3N8). The experiment in a line: Radioligand competition binding with [3H]histamine, Sf9 cell membranes. To be noted: hH4R pKi.
The target of data set [4] is T1, hH2R. Briefly: [35S]GTPγS binding assay, Sf9 cell membranes. The data set is classed as biochemical. Background: GTPγS is a poorly hydrolysed GTP analogue; its binding reports G protein activation.
In data set [5] the target is T2, hH3R. Briefly: [35S]GTPγS binding assay, Sf9 cell membranes. The data set is classed as biochemical.
In data set [6] the target is T3, hH4R. The experiment in a line: [35S]GTPγS binding assay, Sf9 cell membranes. The format is biochemical.
The target of data set [7] is T4, gpH2R (Cavia porcellus, UniProt P47747). Briefly: biochemical. The format is biochemical, guinea pig.
Target sequence in this assay (P47747 whole entry): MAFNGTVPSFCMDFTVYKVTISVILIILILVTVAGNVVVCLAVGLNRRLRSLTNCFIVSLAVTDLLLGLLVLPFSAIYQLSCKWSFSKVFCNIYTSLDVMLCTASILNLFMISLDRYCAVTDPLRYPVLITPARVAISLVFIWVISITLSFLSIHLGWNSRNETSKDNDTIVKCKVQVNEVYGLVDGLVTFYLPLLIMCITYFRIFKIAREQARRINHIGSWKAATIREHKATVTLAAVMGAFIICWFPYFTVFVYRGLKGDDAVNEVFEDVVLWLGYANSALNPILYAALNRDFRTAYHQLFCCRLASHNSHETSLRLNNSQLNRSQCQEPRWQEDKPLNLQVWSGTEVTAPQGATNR
Target sequence in this assay (P63092 1-380 isoform P63092-2 partner): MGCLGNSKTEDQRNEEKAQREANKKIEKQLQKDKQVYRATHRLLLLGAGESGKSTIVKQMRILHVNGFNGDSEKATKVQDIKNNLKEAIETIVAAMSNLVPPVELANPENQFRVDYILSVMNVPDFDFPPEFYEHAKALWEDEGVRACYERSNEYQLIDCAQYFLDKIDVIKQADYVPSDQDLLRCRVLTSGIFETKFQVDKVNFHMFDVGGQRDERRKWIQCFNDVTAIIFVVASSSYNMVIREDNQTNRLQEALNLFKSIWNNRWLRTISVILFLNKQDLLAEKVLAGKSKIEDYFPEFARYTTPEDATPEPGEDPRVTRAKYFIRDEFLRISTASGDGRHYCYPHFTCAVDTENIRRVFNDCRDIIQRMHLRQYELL
The target in another data set is rH2R (Rattus norvegicus, UniProt P25102). The experiment in a line: [35S]GTPγS binding assay, Sf9 cell membranes. The data set is classed as biochemical.
The target in the next data set is gpH1R (Cavia porcellus, UniProt P31389). The experiment in a line: Histamine H1 receptor assay on isolated guinea pig ileum.
Data set [8] deals with T4, gpH2R. Details: species or system guinea pig.
Target sequence in this assay (P47747 whole entry): as the sequence (P47747 whole entry) above
Data set [9] is described as follows: Chemical stability in binding buffer, RP-HPLC analysis. The format is physicochemical. The following applies: binding buffer pH 7.4, 100 μM, room temperature, 12 months. In a few lines:
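Test compounds (dimeric bisalkylguanidines) were held at 100 μM in binding buffer (12.5 mM MgCl2, 1 mM EDTA, 75 mM Tris/HCl, pH 7.4) at room temperature for 12 months.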

“And” between values parts separate entries of the source, which are not always exact repeats. Identical values can stand only once. “Also recorded” adds a separate entry of the source. Like-named read-outs stand apart in the source and are kept apart here.

rH2R, sequence (P25102 whole entry): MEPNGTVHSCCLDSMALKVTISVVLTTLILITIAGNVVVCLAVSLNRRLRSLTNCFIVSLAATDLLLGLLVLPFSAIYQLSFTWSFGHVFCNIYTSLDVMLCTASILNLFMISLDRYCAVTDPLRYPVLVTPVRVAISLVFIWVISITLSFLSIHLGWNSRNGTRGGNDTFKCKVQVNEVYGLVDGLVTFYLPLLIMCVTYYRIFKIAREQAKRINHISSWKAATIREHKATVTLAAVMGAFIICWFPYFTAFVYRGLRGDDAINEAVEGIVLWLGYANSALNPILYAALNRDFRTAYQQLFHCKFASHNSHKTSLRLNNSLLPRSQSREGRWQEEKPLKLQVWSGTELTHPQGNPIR
rH2R, sequence (P63092 1-380 isoform P63092-2 partner): as the sequence (P63092 1-380 isoform P63092-2 partner) above
T2 sequence (Q9Y5N1 whole entry): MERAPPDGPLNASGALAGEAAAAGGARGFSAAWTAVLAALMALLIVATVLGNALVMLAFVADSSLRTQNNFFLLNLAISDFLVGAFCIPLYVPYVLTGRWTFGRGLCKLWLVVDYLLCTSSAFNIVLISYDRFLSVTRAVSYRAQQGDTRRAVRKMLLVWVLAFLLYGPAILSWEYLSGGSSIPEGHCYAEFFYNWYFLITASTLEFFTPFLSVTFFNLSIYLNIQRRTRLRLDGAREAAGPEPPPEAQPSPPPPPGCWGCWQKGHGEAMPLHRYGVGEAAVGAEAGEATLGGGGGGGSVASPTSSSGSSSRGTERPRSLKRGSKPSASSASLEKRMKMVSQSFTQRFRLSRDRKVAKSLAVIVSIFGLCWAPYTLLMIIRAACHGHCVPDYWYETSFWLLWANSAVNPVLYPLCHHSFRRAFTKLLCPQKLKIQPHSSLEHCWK
T1 sequence (P25021 whole entry): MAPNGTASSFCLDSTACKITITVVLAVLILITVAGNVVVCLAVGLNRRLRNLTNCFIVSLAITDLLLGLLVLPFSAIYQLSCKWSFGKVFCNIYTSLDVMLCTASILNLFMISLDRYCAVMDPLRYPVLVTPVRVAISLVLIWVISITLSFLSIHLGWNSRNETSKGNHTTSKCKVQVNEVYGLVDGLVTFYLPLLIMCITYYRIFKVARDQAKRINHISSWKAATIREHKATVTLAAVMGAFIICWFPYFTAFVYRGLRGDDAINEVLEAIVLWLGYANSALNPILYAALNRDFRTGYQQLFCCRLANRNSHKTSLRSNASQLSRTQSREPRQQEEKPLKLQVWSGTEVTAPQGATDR
T1 sequence (P63092 1-380 isoform P63092-2 partner): as the sequence (P63092 1-380 isoform P63092-2 partner) above
T3 sequence (Q9H3N8 whole entry): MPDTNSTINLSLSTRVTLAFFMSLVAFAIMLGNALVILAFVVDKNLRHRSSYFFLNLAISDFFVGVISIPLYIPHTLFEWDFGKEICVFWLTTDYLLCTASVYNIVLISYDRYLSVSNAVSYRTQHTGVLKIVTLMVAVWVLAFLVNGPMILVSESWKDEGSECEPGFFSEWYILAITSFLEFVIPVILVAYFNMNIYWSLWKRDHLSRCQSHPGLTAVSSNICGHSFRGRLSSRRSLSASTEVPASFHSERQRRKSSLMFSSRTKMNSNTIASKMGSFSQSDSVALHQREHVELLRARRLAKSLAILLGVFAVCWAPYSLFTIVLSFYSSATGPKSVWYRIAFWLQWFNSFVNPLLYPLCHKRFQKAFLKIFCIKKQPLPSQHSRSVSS
gpH1R, sequence (P31389 whole entry): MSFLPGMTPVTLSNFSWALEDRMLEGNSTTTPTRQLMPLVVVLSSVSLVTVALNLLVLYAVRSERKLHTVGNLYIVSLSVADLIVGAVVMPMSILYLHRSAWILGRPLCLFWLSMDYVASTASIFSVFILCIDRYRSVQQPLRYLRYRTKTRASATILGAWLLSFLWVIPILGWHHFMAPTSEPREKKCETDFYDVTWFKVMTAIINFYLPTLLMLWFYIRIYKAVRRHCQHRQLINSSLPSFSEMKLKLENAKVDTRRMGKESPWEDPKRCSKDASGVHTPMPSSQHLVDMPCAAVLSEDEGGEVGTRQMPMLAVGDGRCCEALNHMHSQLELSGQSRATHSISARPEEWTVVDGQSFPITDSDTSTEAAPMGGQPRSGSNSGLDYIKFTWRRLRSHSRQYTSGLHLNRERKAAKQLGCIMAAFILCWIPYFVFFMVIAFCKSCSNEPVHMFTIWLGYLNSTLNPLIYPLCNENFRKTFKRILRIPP
hH1R, sequence (P35367 whole entry): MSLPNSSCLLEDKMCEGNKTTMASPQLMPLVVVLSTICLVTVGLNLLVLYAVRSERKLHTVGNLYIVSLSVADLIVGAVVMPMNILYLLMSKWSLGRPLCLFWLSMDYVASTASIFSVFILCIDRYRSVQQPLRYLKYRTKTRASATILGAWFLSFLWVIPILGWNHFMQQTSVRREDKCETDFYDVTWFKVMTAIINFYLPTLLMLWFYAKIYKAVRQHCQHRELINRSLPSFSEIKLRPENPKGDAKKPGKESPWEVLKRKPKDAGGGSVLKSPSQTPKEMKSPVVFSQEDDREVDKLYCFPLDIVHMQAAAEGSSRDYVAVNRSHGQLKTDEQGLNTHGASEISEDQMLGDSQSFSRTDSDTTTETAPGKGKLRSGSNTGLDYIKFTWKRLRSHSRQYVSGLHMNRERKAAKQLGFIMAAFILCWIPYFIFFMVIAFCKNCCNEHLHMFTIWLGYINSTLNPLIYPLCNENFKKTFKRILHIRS

For the compound `N=C(NCCCCCCCCCCCCNC(=N)NCCCc1c[nH]cn1)NCCCc1c[nH]cn1` [Compound 57, 1,1′-(Dodecane-1,12-diyl)bis{3-[3-(1H-imidazol-4-yl)propyl]guanidine}], the Ki was 355 nM on hH1R, 38.9 nM at hH2R [1], 16.2 nM on hH3R [2] and 20 nM on hH4R [3]. The EC50 at hH2R [4] is 53.7 nM; at gpH2R [7], 29.5 nM; at rH2R, 24.5 nM; on gpH2R [8], 7.76 nM. The “hH2R Emax” value at hH2R [4] was 0.52 ± 0.03. In addition, the Kb is 46.8 nM on hH3R [5], 324 µM at hH4R [6] and 123 nM on gpH1R. Further, the “hH3R Emax” value at hH3R [5] is 0. Further, the “hH4R Emax” value on hH4R [6] turned out to be 0. For the same compound, the “gpH2R Emax” value at gpH2R [7] is 0.89 ± 0.07; at gpH2R [8] it was 0.63 and 0.63 ± 0.03. The “rH2R Emax” value at rH2R is 0.80 and 0.80 ± 0.03. In addition, the “gpH1R pA2” value on gpH1R (guinea pig ileum, antagonism of histamine-induced contraction) stood at 6.91. Moreover, the chemical stability entry in [9] was “excellent chemical stabilities; also recorded: no decomposition”.
